Dynein cargo inh: blocks dynein driven cargo transport along microtubules | 3617.4 mouse cells, GR-EGFP nuclear translocation imaging; test concentration mostly 20 µM; stimulated with dexamethasone, 1 µM; stronger effect = lower value | 220,000 tested, 0.47% active | z-score, hits read low;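 active means plate z-score of nuclear minus cytoplasmic receptor signal below a set negative limit, without overly bright fluorescence or cell loss, cut at about -3.5 in these data, passing the limit was not always enough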;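 further: z-score of nuclear minus cytoplasmic ring GR-EGFP intensity difference per well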
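Buffer or medium: tet-free medium with charcoal-stripped serum / Also added: dexamethasone agonist, 1.0 µM final, for 30 min / Timing: induction 48 h, compound 1 h, agonist 30 min / Measured by: high-content fluorescence imaging after fixation / Read-out: nuclear-to-cytoplasmic GR-EGFP distribution per well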
XBP1 UPR activ: adaptive UPR (XBP1) activation | 330,000 tested, 0.33% active | activation, % at 20 µM | CHO-XBP1 luciferase reporter, IRE1-XBP1 UPR activation, luminescence; percent of tunicamycin response, DMSO as zero | AID 463104;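 active means versus positive control, 20 µM dose yields 30% or more activation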;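 further: 100% = tunicamycin at 10 µg/mL and 0% = DMSO only wells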
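incubation = overnight seeding at 37 °C, 6 h compound treatment at 37 °C | assay system = CHO-XBP1 cells stably carrying IRE1-XBP1-driven luciferase reporter | input = 1000 cells per well | detection = luciferase luminescence | dosing = single point, 20 µM final compound, 1% DMSO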
T cruzi repl: T. cruzi replication inhibition | inhibition, % (no concentration beside the values) | 300,000 tested, 1.4% active | T. cruzi beta-gal in NIH3T3, luminescence, 90 h;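 active means mean inhibition across valid replicates above about 55%, limit read from the data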;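 further: signal also drops with host cell toxicity which is not excluded here; 0% = plate median of DMSO wells and 100% = zero luminescence signal; higher percent means less beta-gal luminescence so fewer parasites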
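compound dosing = single 50 nL compound addition per well in DMSO | material = NIH/3T3 host cells with β-galactosidase reporter T. cruzi | input = 5,000 host fibroblasts per well | timing = ≥90 h infection period, 3 h prior cell attachment | read-out basis = percent inhibition of parasite-derived β-gal signal | detection = GalScreen β-gal luminescence, detergent lysis, 60 min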
UPR CHOP act: activators of apoptotic arm of unfolded protein response (CHOP). activation, % at 10 µM. 330,000 tested, 0.34% active. CHO-CHOP luciferase reporter, UPR activation, luminescence; percent of tunicamycin response over DMSO baseline. AID 449763;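 active means at 10 µM dose, activation of 40% or more, normalized to positive control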;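 further: 100% = tunicamycin at 10 µg/mL and 0% = DMSO alone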
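Material: CHO-CHOP cells, stable luciferase reporter of PERK-eIF2a-CHOP signalling; quantity: 500 reporter cells seeded per well; buffer or medium: F12 medium containing 10% fetal bovine serum; compound: one dose, 10 µM in 0.5% DMSO; incubation: 6 h compound treatment, 37 °C; measured by: Steady-Glo luciferase luminescence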
L major viab: Leishmania major promastigote growth inhibition; Leishmania major promastigotes, resazurin fluorescence viability; inhibition, % at 10 µM; 200,000 tested, 9% active; AID 1063; in the data active means inhibition above about 50%;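 further: promastigotes grown with compound for 44 hours at 28 °C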
CHOP inh: CHOP inhibition in unfolded protein response. CHO-K1 CHOP-promoter luciferase, tunicamycin-induced, 15-18 h. inhibition, % at 10 µM. 220,000 tested, 3.8% active;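 active means compounds that reduced the stress-induced luciferase reporter signal by more than about 70% of percent inhibition, limit read from the data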;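 further: 0% = tunicamycin plus vehicle and 100% = wells without tunicamycin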
* hit, by the source's call. The sample as a whole holds a higher share of hits than the screen did.

Screening COc1cc2c(cc1OC)CN(c1ccc(-c3ccccc3OC)nn1)CC2 returned Dynein cargo inh -2.1, XBP1 UPR activ 6, T cruzi repl 37, UPR CHOP act 0, L major viab 100* and CHOP inh -22.
Screening N#CC1=C(N)Oc2c(ccc3ccccc23)C1c1ccsc1 (stereo not drawn) returned Dynein cargo inh -0.59, XBP1 UPR activ 5, T cruzi repl 75*, UPR CHOP act 4, L major viab 1 and CHOP inh 29.
Screening COc1ccc(CN2CCSCC2)cc1C returned Dynein cargo inh 1.7, XBP1 UPR activ -4, T cruzi repl -11, UPR CHOP act -1, L major viab 78* and CHOP inh 36.
`Cc1cc(NC(=O)CCCSc2nc(-c3ccco3)cc(C(F)(F)F)n2)no1` gave Dynein cargo inh -0.77, XBP1 UPR activ 2, T cruzi repl 5, UPR CHOP act -2, L major viab -6 and CHOP inh 88*.
Screening COc1ccc2cc(C(=O)N3CCc4ccccc43)[nH]c2c1 returned XBP1 UPR activ 0, T cruzi repl 6 and UPR CHOP act 1.
Screening COc1ccc(C(=O)NCc2nnc(SCC(=O)Nc3nc4ccccc4s3)o2)cc1 returned Dynein cargo inh -0.5, XBP1 UPR activ 3, T cruzi repl -4, UPR CHOP act 2, L major viab 49 and CHOP inh 35.
CCN1/C(=C/c2ccc3cc(C)ccc3[n+]2CC)Sc2cc(C)c(C)cc21 was read as Dynein cargo inh -0.41, XBP1 UPR activ 6, UPR CHOP act 20, L major viab 100* and CHOP inh 60.
O=C1CSC(c2nn(-c3ccccc3)cc2-c2cc3ccccc3oc2=O)N1Cc1ccco1 (stereo not drawn) was read as Dynein cargo inh -1.2, XBP1 UPR activ -3, T cruzi repl 17, UPR CHOP act 0, L major viab 52* and CHOP inh 16.
`CC1(C)CC(=O)c2sc(N3CCCCC3)nc2C1` gave Dynein cargo inh 0.15, XBP1 UPR activ 1, T cruzi repl 1, UPR CHOP act 4, L major viab -1 and CHOP inh 15.
For CC1CCc2c(C(=O)OCC(=O)Nc3cccc(S(=O)(=O)N4CCCCCC4)c3)csc2C1 (stereo not drawn) the results were Dynein cargo inh 0.077, XBP1 UPR activ -1, T cruzi repl 8, UPR CHOP act 0, L major viab 83* and CHOP inh 58.
Screening O=C(Cc1ccsc1)Nc1ccccc1F returned XBP1 UPR activ 1, T cruzi repl -11 and UPR CHOP act 3.
CCOC(=O)c1c(CN2CCN(C)CC2)n(C)c2cc(Br)c(OC)cc12 was read as Dynein cargo inh 1.2, XBP1 UPR activ 2, T cruzi repl 40, UPR CHOP act 4, L major viab 100* and CHOP inh -57.
CC(C)(C)c1ccc(C(=O)C2CCCN(C(=O)CCn3cncn3)C2)cc1 (stereo not drawn) was read as XBP1 UPR activ 3, T cruzi repl 7 and UPR CHOP act 1.
`Cc1nc(Cc2nnc(SCC(=O)Nc3c(C)cccc3C)o2)cs1` gave XBP1 UPR activ 1, T cruzi repl 0 and UPR CHOP act 0.
For C/C=C/c1ccc(OCCN2CCc3ccccc3C2)c(OC)c1 the results were Dynein cargo inh -0.78, XBP1 UPR activ -3, T cruzi repl 21, UPR CHOP act 0, L major viab 29 and CHOP inh 2.
CCCCCCCCCCC[C@@H](C[C@@H]1OC(=O)[C@H]1CCCCCC)OC(=O)[C@H](CC(C)C)NC=O was read as XBP1 UPR activ -4, T cruzi repl 5, UPR CHOP act 2 and CHOP inh -1.
CCOc1cc(/C=C(\CC(=O)O)c2nc3ccccc3s2)ccc1OC was read as Dynein cargo inh -0.65, XBP1 UPR activ -1, T cruzi repl 1, UPR CHOP act -1, L major viab 98* and CHOP inh 11.
`O=C(CCN1C(=O)/C(=C/c2cccc(Br)c2)SC1=S)Nc1cccnc1` gave Dynein cargo inh -0.62, XBP1 UPR activ 7, T cruzi repl 10, UPR CHOP act -1, L major viab 0 and CHOP inh 87*.
CC(C)(C)OC(=O)C[C@@H]1C/C=C\C[C@@H](CC(=O)N(CCO)Cc2ccccc2)C(=O)N2CCC[C@@H]2COC1=O was read as XBP1 UPR activ 2 and UPR CHOP act 0.
Screening Cc1nc(SCC(=O)N2CCCCCC2)[nH]c(=O)c1C returned XBP1 UPR activ 4, T cruzi repl -6 and UPR CHOP act 0.
CCCN1CCN(CC(O)COC(c2ccc(OC)cc2)c2ccc(OC)cc2)CC1 (stereo not drawn) was read as T cruzi repl -3.
For CCN1CCN(C(=O)c2ccc(CN(c3ccccc3)S(=O)(=O)c3ccccc3)cc2)CC1 the results were Dynein cargo inh -0.42, XBP1 UPR activ -1, T cruzi repl -5, UPR CHOP act 0, L major viab 80* and CHOP inh 49.
CC1CCCCC1n1c(-c2cccnc2)n[nH]c1=S (stereo not drawn) was read as Dynein cargo inh -0.55, XBP1 UPR activ 2, T cruzi repl 5, UPR CHOP act -2, L major viab -5 and CHOP inh 9.
`COc1cnc(-c2ccccn2)nc1Oc1c(C)cccc1C` gave Dynein cargo inh 0.58, XBP1 UPR activ -2, T cruzi repl -51, UPR CHOP act 2, L major viab 72* and CHOP inh -88.
COCCNC(=O)c1c(N)n(-c2ccccc2)c2nc3ccccc3nc12 was read as Dynein cargo inh 0.13, XBP1 UPR activ 1, T cruzi repl -10, UPR CHOP act 0, L major viab 25 and CHOP inh -10.
O=C(Nc1ccc(S(=O)(=O)Nc2ccc(F)cc2)cc1)c1ccc(CN2CCOCC2)cc1 was read as Dynein cargo inh -0.3, XBP1 UPR activ -1, T cruzi repl 8, UPR CHOP act 0, L major viab 98* and CHOP inh 3.
CCOc1ccc(NC(=O)Nc2ccon2)cc1 was read as XBP1 UPR activ 0, T cruzi repl -21 and UPR CHOP act 3.
Screening Cc1ccc(-c2cc(C(=O)N/N=C/c3c(C)nn(C)c3C)c3ccccc3n2)c(C)c1 returned Dynein cargo inh 0.16, XBP1 UPR activ 4, T cruzi repl 51, UPR CHOP act 0, L major viab 100* and CHOP inh 44.

Screening data as filed in PubChem.
